Results published in PMC11920041 (NPJ Parkinson's Disease, 2025).
Like-named read-outs stand apart in the source and are kept apart here. One block for each compound: values may come before it.

What was measured:
[1] = mice; cited from earlier work
AADC = details: cited from earlier work
tyrDC = details: cited from earlier work
[2] = concomitant use in patients with PD; cited from earlier work
[3] = administered in combination with carbidopa; cited from earlier work
[4] = type: in vivo; details: human, plasma, oral, median [interquartile range]; for AUC: up to 3 h
Method in brief: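 Fasting ≥12 h after last meal, dosing from 9:00 a.m.; PD patients on oral levodopa, diagnosed by UK Brain Bank criteria; no concomitant magnesium oxide or prokinetics. Blood via indwelling catheter before and 15–180 min after dose; centrifuged 1000 g, 10 min, 4 °C; plasma stored −80 °C; HPLC-ECD. Cmax and Tmax taken from the curve; AUC to 3 h by linear trapezoidal rule.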

[5] = cited from earlier work
[6] = system: small intestinal bacterial overgrowth (SIBO); details: eradication of SIBO in patients with PD; cited from earlier work
[7] = female, female patients, n = 12

SMILES: N[C@@](CF)(Cc1ccc(O)cc1)C(=O)O [AFMT, (S)-α-fluoromethyltyrosine]
- effect of concomitant use on levodopa Cmax [1]: increased
- effect on AADC (AADC): without affecting AADC
- inhibition of tyrDC-mediated levodopa decarboxylation (tyrDC): selective inhibitor

SMILES: COc1ccc2nc([S@@+]([O-])Cc3ncc(C)c(OC)c3C)[nH]c2c1 [esomeprazole]
- effect on levels of carbidopa in the plasma [2]: without affecting
- effect on levels of levodopa in the plasma [2]: reduced

- AUC [4, 7]: 12.7 µM·h
- Cmax [4, 7]: 10.4 µM
- Tmax ([4]; low levodopa Cmax group (< 9 μmol/L), n = 11): 45 min
- AUC ([4]; male, male patients, n = 9): 6.95 µM·h
- Cmax ([4]; male, male patients, n = 9): 4.88 µM
- Tmax ([4]; male, male patients, n = 9): 45 min
SMILES: N[C@@H](Cc1ccc(O)c(O)c1)C(=O)O [levodopa]
- half-life [3]: approximately 90 min

SMILES: [O]=[Mg] [magnesium oxide]
- effect of concomitant use on bioavailability of levodopa [5]: may reduce

SMILES: CO[C@H]1/C=C/O[C@@]2(C)Oc3c(C)c(O)c4c(O)c(c5c(nc6cc(C)ccn65)c4c3C2=O)NC(=O)/C(C)=C\C=C\[C@H](C)[C@H](O)[C@@H](C)[C@@H](O)[C@@H](C)[C@H](OC(C)=O)[C@@H]1C [rifaximin]
- effect on motor fluctuations [6]: improves motor fluctuations
